Experimental data published in ChEMBL document CHEMBL1124475, “The thieno[3,2-c]pyridine and furo[3,2-c]pyridine rings: new pharmacophores with potential antipsychotic activity” (J Med Chem, 1989).
Calls of active or inactive are those of the source. No cut-off for these calls is given here.

What was measured:
[1] = target: T1, Serotonin 2 (5-HT2) receptor (Rattus norvegicus, UniProt P30994+P08909+P14842); assay: Ability to bind at 5-hydroxytryptamine 2 receptor of rat cortex by displacing [3H]spiperone
[2] = target: T2, Adrenergic receptor alpha-1 (Rattus norvegicus, UniProt P15823+P23944+P43140); assay: Ability to bind at Alpha-1 adrenergic receptor by displacing [3H]WB-4101; type: protein assay
T2 sequence (P15823 whole entry): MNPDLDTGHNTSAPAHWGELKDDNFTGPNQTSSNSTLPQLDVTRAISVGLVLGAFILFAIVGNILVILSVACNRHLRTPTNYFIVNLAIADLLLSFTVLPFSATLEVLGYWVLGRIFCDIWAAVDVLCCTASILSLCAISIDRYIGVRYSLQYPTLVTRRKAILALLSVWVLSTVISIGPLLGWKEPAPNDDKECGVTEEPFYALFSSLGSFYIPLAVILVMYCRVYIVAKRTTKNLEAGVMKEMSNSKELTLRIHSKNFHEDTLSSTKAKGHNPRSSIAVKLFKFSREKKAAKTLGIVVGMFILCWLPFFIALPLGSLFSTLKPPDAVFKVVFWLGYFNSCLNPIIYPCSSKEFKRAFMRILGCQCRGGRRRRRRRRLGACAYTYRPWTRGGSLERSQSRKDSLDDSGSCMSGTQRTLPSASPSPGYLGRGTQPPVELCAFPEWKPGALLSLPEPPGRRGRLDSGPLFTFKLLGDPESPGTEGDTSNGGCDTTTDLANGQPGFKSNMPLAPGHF
T2 sequence (P23944 whole entry): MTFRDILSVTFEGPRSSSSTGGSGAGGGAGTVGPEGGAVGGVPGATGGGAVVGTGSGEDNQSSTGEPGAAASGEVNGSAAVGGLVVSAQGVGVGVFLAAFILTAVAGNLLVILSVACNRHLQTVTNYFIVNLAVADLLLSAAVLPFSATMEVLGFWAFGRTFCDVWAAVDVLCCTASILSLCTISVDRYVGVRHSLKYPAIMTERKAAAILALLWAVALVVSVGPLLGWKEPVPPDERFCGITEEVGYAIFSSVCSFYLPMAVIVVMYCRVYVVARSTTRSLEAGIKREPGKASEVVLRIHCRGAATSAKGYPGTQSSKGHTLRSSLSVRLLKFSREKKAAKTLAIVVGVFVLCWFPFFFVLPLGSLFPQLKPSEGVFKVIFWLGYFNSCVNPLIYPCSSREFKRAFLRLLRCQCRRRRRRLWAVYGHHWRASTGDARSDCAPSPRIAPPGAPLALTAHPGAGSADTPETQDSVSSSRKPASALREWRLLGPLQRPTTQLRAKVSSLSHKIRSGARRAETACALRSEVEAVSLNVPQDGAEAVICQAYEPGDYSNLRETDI
T2 sequence (P43140 whole entry): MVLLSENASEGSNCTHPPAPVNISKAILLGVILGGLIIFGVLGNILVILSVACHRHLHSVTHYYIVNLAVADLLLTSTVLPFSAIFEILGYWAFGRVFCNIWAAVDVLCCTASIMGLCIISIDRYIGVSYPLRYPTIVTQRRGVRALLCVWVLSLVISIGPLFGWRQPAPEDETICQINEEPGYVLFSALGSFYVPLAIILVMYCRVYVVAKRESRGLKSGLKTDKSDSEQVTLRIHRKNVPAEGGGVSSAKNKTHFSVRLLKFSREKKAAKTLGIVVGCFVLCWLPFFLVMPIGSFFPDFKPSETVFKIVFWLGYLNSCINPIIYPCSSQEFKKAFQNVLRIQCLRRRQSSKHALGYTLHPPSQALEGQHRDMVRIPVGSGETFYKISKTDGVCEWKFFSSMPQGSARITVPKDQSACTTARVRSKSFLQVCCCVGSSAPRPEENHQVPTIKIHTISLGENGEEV

Rattus norvegicus [3] = assay: Blockade of Sidman-avoidance activity in rats when administered perorally; Inactive; type: functional, organism-based
Method in brief: (§1)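 Rats trained in once-daily Sidman sessions until stable; non-learners after 3 days replaced. Twelve rats dosed 30 min before session. Each rat compared with mean of its previous three drug-free days by paired t test. Testing continued to minimally effective dose; maximum usually 100 mg/kg. MED is mean over 12 animals.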

D(2) dopamine receptor [4] = target: T3, D(2) dopamine receptor (Rattus norvegicus, UniProt P61169); assay: Ability to bind at dopamine receptor D2 of rat corpus striatum by displacing [3H]spiperone
[5] = target: T4, Serotonin 1 (5-HT1) receptor (Rattus norvegicus, UniProt P28564+P30940+P19327+P28565); assay: Ability to bind at 5-hydroxytryptamine 1 receptor of rat hippocampus by displacing [3H]5-HT; type: tissue-based
Method in brief: (§2)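 Rat receptor radioligand displacement, five test-ligand concentrations used to calculate IC50, each assay in duplicate. Some compounds determined four times (in duplicate), with mean IC50 reported.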

Rattus norvegicus [6] = assay: Blockade of apomorphine-induced stereotypy in rats when administered perorally; type: functional; conditions: po
Rattus norvegicus [7] = assay: Conditioned avoidance response (CAR) when administered perorally; type: functional; conditions: po
Rattus norvegicus [8] = assay: Reversal of trifluoperazine-induced catalepsy in rats when administered perorally; Inactive; type: functional, organism-based
[9] = target: T1, Serotonin 2 (5-HT2) receptor; assay: Ability to bind at serotonin 5-hydroxytryptamine 2 receptors of rat cortex by displacing [3H]spiperone
D(2) dopamine receptor [10] = target: T3, D(2) dopamine receptor; assay: Ability to bind at Dopamine receptor D2 of rat corpus striatum by displacing [3H]spiperone
Method in brief: as §2

Mus musculus [11] = assay: Blockade of apomorphine-induced climbing in mice when administered perorally; type: functional; conditions: po
Method in brief: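 Male mice habituated 30 min in individual cages, then dosed orally (distilled H2O or 0.5% Methocel suspension, 10 mL/kg) or vehicle. Apomorphine 1.5 mg/kg sc given 30 min later. Climbing scored at 10, 20, 30 min post-apomorphine. At least five animals per dose, maximum 100 mg/kg.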

[12] = target: T2, Adrenergic receptor alpha-1; assay: Ability to bind at alpha-1 adrenergic receptor by displacing [3H]WB-4101; type: protein assay
Method in brief: as §2

Rattus norvegicus [13] = assay: Blockade of Sidman-avoidance activity in rats when administered perorally; type: functional
Method in brief: as §1

[14] = target: T5, 5-hydroxytryptamine receptor 1A (Rattus norvegicus, UniProt P19327); assay: Ability to bind at 5-hydroxytryptamine 1A receptor of rat hippocampus by displacing [3H]8-OH-DPAT; type: tissue-based
T5 sequence (P19327 whole entry): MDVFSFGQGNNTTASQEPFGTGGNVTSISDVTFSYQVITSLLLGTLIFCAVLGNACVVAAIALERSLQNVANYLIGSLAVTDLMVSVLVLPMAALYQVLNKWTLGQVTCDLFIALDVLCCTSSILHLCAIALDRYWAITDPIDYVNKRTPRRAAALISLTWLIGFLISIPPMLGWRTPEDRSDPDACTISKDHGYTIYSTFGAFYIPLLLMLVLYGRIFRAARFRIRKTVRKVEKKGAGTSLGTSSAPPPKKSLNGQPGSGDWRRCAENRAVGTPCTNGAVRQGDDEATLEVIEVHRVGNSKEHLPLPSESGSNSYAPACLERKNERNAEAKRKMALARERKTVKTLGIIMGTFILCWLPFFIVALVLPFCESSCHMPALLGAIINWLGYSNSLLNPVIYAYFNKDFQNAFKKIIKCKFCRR
Method in brief: as §2

Mus musculus [15] = assay: Blockade of apomorphine-induced climbing in mice when administered perorally
Rattus norvegicus [16] = organism: Rattus norvegicus; assay: animal or person; conditions: po
[17] = target: T6, Adrenergic receptor alpha-2 (Rattus norvegicus, UniProt P22086+P19328+P22909); assay: Ability to bind at alpha-2 adrenergic receptor by displacing [3H]clonidine; type: protein assay
T6 sequence (P22086 whole entry): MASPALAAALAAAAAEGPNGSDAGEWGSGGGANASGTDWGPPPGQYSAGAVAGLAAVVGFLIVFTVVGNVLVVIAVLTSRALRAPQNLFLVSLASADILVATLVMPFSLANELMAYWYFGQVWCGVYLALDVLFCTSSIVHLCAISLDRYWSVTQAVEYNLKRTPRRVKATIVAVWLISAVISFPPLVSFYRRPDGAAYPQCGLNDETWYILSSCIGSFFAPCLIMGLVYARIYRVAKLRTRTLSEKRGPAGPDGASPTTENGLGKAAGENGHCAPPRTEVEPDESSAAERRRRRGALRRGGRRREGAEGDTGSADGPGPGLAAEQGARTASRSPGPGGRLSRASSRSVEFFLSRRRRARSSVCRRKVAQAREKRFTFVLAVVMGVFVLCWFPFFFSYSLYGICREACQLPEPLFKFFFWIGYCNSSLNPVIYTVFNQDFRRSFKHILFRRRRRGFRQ
T6 sequence (P19328 whole entry): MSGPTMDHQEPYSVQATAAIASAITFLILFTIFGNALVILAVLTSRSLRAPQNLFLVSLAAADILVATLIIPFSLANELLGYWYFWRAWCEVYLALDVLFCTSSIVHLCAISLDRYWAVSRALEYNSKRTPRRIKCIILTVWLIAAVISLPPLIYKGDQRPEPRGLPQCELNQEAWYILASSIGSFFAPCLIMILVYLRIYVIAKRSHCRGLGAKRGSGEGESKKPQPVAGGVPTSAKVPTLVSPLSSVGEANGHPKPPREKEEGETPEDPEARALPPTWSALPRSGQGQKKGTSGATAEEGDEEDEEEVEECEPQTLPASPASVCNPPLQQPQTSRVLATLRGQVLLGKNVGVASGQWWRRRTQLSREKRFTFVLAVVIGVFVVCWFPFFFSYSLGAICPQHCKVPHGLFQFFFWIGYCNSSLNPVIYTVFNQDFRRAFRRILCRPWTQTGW
T6 sequence (P22909 whole entry): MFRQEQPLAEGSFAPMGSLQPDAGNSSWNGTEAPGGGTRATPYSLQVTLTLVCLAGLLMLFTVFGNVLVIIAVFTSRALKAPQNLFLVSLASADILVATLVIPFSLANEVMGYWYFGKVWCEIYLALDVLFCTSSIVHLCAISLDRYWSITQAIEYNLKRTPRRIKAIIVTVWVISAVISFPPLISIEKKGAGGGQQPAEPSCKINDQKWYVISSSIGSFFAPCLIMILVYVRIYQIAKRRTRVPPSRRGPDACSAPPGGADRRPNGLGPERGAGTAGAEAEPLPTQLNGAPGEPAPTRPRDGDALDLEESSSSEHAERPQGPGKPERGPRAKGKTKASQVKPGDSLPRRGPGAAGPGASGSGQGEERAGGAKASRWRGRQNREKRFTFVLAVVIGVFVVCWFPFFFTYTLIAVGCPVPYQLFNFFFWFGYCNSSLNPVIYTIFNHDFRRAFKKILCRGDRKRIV

Rattus norvegicus [18] = assay: Approximate effective dose (AED) in inhibition of spontaneous motor activity when administered perorally; type: functional
Method in brief: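 Three groups of five animals, each group at a different dose. Mean log activity count per group compared with vehicle controls, and the difference plotted against log dose. AED taken at the dose giving a 0.3 log-unit (about 2-fold) difference from control.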

[19] = target: T4, Serotonin 1 (5-HT1) receptor; assay: Ability to bind at serotonin 5-hydroxytryptamine 1 receptor of rat hippocampus by displacing [3H]5-HT; type: tissue-based
Rattus norvegicus [20] = assay: Induction of catalepsy in rats when administered perorally; type: functional; conditions: po
Rattus norvegicus [21] = assay: Reversal of trifluoperazine-induced catalepsy in rats when administered perorally; Inactive, maximum dose examined was 20 mg/Kg; type: functional, organism-based

T3 sequence (P61169 whole entry): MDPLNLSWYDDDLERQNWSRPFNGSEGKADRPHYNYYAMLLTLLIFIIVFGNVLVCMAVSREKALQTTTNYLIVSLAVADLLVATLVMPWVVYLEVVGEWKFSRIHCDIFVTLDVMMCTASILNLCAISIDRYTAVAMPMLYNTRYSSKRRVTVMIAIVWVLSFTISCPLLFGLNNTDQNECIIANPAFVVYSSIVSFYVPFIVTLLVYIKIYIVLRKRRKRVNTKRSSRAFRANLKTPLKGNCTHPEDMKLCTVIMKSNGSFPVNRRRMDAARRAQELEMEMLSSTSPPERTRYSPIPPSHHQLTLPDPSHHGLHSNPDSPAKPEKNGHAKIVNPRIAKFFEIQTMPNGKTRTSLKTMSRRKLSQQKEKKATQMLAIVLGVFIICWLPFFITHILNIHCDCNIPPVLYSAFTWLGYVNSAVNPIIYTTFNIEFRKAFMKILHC

Row | SMILES | IC50 [5] | ED50 (Rattus norvegicus [6]) | ED50 (Rattus norvegicus [7]) | ED50 (Rattus norvegicus [8]) | IC50 [9] | IC50 (D(2) dopamine receptor [10]) | IC50 [12] | MED50 (Mus musculus [15]) | MED50 (Rattus norvegicus [13]) | IC50 [17] | AED (Rattus norvegicus [18]) | other results
1 | Cl.O=C1SC2(CCCC2)C(=O)N1CCCCN1CCN(c2nccc3ccsc23)CC1 | 3.7 nM | 46.7 mg/kg | 43.1 mg/kg | inactive | – | – | – | – | – | – | – | IC50 [1]: 20.2 nM; IC50 [2]: 36.8 nM; MED50 (Rattus norvegicus [3]): inactive; IC50 (D(2) dopamine receptor [4]): 418 nM
2 | OC(CCCN1CCN(c2nccc3sccc23)CC1)c1ccc(F)cc1 (stereo unspecified) | 3.8 nM | 9 mg/kg | 9.9 mg/kg | – | 5.8 nM | 71.7 nM | 22.8 nM | – | – | – | – | MED (Mus musculus [11]): 10 mg/kg; MED (Rattus norvegicus [13]; po): 10 mg/kg
3 | CN(C)CCCN1c2ccccc2Sc2ccc(Cl)cc21 [CHLORPROMAZINE] | > 1000 nM | 9.6 mg/kg | – | inactive | – | – | – | 6 mg/kg | 25 mg/kg | – | – | IC50 [14]: 372 nM; ED50 (Rattus norvegicus [16]): 4.1 mg/kg
4 | Cl.c1cc2occc2c(N2CCNCC2)n1 | – | – | 7.3 mg/kg | – | 377 nM | > 1000 nM | 426 nM | – | – | 144 nM | 10.7 mg/kg | IC50 [19]: 150 nM
5 | Cl.c1cc2sccc2c(N2CCNCC2)n1 | 71.3 nM | – | 28.6 mg/kg | – | 141 nM | > 1000 nM | 139 nM | – | – | 113 nM | 20.9 mg/kg | –
6 | CN1CCN(C2=Nc3cc(Cl)ccc3Nc3ccccc32)CC1 [CLOZAPINE] | – | – | – | – | – | – | – | 10 mg/kg | 50 mg/kg | – | – | ED50 (Rattus norvegicus [20]): > 200 mg/kg; ED50 (Rattus norvegicus [21]): inactive
